Measurements as given in ChEMBL document CHEMBL2150885, “Dual anticoagulant/antiplatelet persulfated small molecules” (Eur J Med Chem, 2011).
Active and inactive are the calls of the source. No cut-off for these calls is given here.

Columns and labels:
[1] = tested on: NCI-H460; experiment: Cytotoxicity against human NCI-H460 cells at 1.5 x 10^-4 after 48 hrs; type: cell-based; conditions: nci-h460, 48 h
[2] = tested on: Platelet; experiment: Antiplatelet activity against arachidonic acid-induced platelet aggregation in human blood at 6.25 x 10^-4 M measured for 6 mins by multiplate electrical impedance aggregometry; type: functional, cell-based
Summary of the method: (§1)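 Hirudin-anticoagulated (final […]) healthy-donor whole blood, used within 0.5–1 h. Compound in saline to final 6.25 × 10⁻⁴ M; saline control, acetylsalicylic acid 6.25 × 10⁻⁴ M reference. Blood mixed with saline at 37 °C for 180 s, then agonist at final TRAP-6 […], arachidonic acid 0.5 mM or ADP […]. Impedance recorded 6 min; AUC from mean of two curves, accepted if within 20%.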

[3] = target: Coagulation factor X (Homo sapiens) (UniProt P00742); experiment: Inhibition of human factor 10a using CH3SO2-D-Leu-Gly-Arg-pNA, AcOH as substrate at 1 x 10^-3 M by chromogenic substrate hydrolysis assay
Coagulation factor X (Homo sapiens), sequence (P00742 41-179 limits assumed): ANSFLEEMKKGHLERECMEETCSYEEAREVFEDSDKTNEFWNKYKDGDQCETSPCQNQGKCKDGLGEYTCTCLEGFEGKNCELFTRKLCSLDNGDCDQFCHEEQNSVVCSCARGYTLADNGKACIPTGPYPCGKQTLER
Coagulation factor X (Homo sapiens), sequence (P00742 235-488 limits assumed): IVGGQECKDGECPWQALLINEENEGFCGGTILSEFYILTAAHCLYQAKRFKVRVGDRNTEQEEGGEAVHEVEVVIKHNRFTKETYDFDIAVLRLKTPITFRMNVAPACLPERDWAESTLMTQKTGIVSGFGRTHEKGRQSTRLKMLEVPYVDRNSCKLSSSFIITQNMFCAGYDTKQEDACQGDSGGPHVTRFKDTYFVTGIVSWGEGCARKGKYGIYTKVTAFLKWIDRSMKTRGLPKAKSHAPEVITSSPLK
Summary of the method: (§2)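 Chromogenic hydrolysis in 50 mM Tris/HCl pH 8.3, 227 mM NaCl, 0.1% BSA, with and without bovine antithrombin III (1 U/mL final). Human factor Xa 0.5 U/mL with CBS 31.39 […], or human thrombin 0.06 U/mL with Chromozym TH […]. Absorbance at 405 nm, enzyme-free blank subtracted; initial slope vs water control gives % inhibition. Compounds at 1 × 10⁻³ M; n = 6.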

[4] = tested on: Plasma; experiment: Anticoagulant activity in human plasma assessed as effect on APC level using CBS 42.46 as synthetic substrate at 1 x 10^-3 M; type: functional
Summary of the method: (§3)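 Compound in saline added to citrated human plasma. Protein C activated by a snake venom-derived activator; enzyme formed quantified by amidolytic activity on chromogenic substrate CBS 42.46. Calibration curve linear 3–150%; normal and pathological control plasmas verify accuracy. Compounds at 1 × 10⁻³ M.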

[5] = target: Prothrombin (Homo sapiens) (UniProt P00734); experiment: Inhibition of human thrombin using Tosyl-Gly-Pro-Arg-p-nitroaniline as substrate at 1 x 10^-3 M by chromogenic substrate hydrolysis assay; summary of the method: as §2
[6] = Cytotoxicity against human A375-C5 cells at 1.5 x 10^-4 after 48 hrs; type: cell-based; conditions: a375-c5, 48 h
[7] = tested on: Plasma; experiment: Anticoagulant activity in human plasma assessed as effect on prothrombin level by PT clotting time with factor II deficient plasma at 1 x 10^-3 M
[8] = tested on: Plasma; experiment: Anticoagulant activity in human plasma assessed as concentration required to double activated partial thromboplastin time; type: functional
Summary of the method: (§4)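 Pooled citrated human plasma; compounds in water (10% DMSO for some), final 5 × 10⁻³ to 0.05 × 10⁻³ M; heparin 0.1–10 UI/mL as reference. APTT, PT and TT measured on a coagulometer with commercial kits, clotting time in s. Duplicates repeated on three days (n = 6). Concentration doubling clotting time obtained by linear regression of each concentration-response curve.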

[9] = target: Antithrombin-III (Bos taurus) (UniProt P41361); experiment: Inhibition of bovine antithrombin-3 at 1 x 10^-3 M
Antithrombin-III (Bos taurus), sequence (P41361 whole entry): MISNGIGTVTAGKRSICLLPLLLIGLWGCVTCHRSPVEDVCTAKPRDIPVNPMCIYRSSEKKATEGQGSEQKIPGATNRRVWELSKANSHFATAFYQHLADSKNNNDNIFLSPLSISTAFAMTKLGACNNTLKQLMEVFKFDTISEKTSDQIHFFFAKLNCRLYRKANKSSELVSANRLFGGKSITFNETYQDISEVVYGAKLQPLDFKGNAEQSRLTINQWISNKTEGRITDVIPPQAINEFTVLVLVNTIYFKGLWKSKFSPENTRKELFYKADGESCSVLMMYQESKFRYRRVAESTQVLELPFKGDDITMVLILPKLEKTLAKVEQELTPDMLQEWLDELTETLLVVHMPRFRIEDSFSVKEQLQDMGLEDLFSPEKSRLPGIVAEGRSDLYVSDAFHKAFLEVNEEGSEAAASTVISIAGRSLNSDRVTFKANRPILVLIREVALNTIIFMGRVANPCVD

[10] = tested on: Platelet; experiment: Antiplatelet activity against thrombin receptor-activating peptide-6-induced platelet aggregation in human blood at 6.25 x 10^-4 M measured for 6 mins by multiplate electrical impedance aggregometry; type: functional, cell-based; summary of the method: as §1
[11] = tested on: Blood; experiment: Anticoagulant activity in human whole blood assessed as clotting time at 6.25 x 10'4 M by thromboelastography assay; type: functional
Summary of the method: (§5)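 Citrated whole blood (citrate:blood 1:9) from healthy donors. Compound in saline diluted 1:16 into blood to final 3.12 × 10⁻⁴ or 6.25 × 10⁻⁴ M; saline control. Thromboelastography with intrinsic activator (InTEM); R clotting time and K clot formation time in s. Mean of three independent experiments in duplicate.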

[12] = tested on: Plasma; experiment: Anticoagulant activity in human plasma assessed as concentration required to double prothrombin time; type: functional; summary of the method: as §4
[13] = tested on: MCF7; experiment: Cytotoxicity against human ER-positive MCF7 cells at 1.5 x 10^-4 after 48 hrs; type: cell-based; conditions: mcf7, 48 h
[14] = tested on: Platelet; experiment: Antiplatelet activity against adenosine diphosphate-induced platelet aggregation in human blood at 6.25 x 10^-4 M measured for 6 mins by multiplate electrical impedance aggregometry; type: functional, cell-based; summary of the method: as §1
[15] = tested on: Blood; experiment: Anticoagulant activity in human whole blood assessed as clotting formation time at 6.25 x 10'4 M by InTEM-TEG assay; type: functional; summary of the method: as §5
[16] = tested on: Plasma; experiment: Anticoagulant activity in human plasma assessed as concentration required to double thrombin time at 5 x 10^-3 M; type: functional, cell-free; summary of the method: as §4
[17] = tested on: Plasma; experiment: Anticoagulant activity in human plasma assessed as effect on prothrombin level by PT clotting time with factor II deficient plasma
[18] = tested on: Plasma; experiment: Anticoagulant activity in human plasma assessed as effect on APC level using CBS 42.46 as synthetic substrate; type: functional, cell-free; summary of the method: as §3
[19] = Antiplatelet activity against collagen-epinephrine-activated platelet in human blood assessed as closure time at 6.25 x 10^-4 M; type: functional
Summary of the method: (§6)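 Healthy-donor whole blood collected into hirudin (final […]), analysed within 0.5–1 h. Closure time measured in a PFA-100 under high shear through an aperture, platelets activated by a collagen-coated membrane with ADP or epinephrine.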

[20] = Antiplatelet activity against collagen-ADP-activated platelet in human blood assessed as closure time at 6.25 x 10^-4 M; type: functional; summary of the method: as §6
[21] = tested on: Plasma; experiment: Anticoagulant activity in human plasma assessed as concentration required to double prothrombin time at 5 x 10^-3 M; type: functional, cell-free; summary of the method: as §4

| Structure (SMILES) | Activity [1] | AUC [2] [AU.min] | inhibition [3] | Activity [4] [%] | inhibition [5] | Activity [6] | Activity [7] [%] | 2aPTT [8] | Activity [8] | inhibition [9] | AUC [10] [AU.min] | 2PT [12] [mM] | Activity [12] | Activity [13] | AUC [14] [AU.min] | Activity [16] | Activity [21] | further results |
| --- | --- | --- | --- | --- | --- | --- | --- | --- | --- | --- | --- | --- | --- | --- | --- | --- | --- | --- |
| O=c1ccc2cc(O[C@@H]3O[C@H](COS(=O)(=O)[O-])[C@@H](OS(=O)(=O)[O-])[C@H](OS(=O)(=O)[O-])[C@H]3OS(=O)(=O)[O-])c(OS(=O)(=O)[O-])cc2o1.[Na+].[Na+].[Na+].[Na+].[Na+] [ESCULIN PERSULFATE] | Non-toxic | 980 | inactive | 87 | inactive | Non-toxic | 64.5 | 0.309 mM | Dose-dependent effect | inactive | 890 | > 5 | Dose-dependent effect | Non-toxic | 980 | inactive | – | Time [11]: 340 s; Time [15]: 95 s |
| C[C@@H]1O[C@@H](OC[C@H]2O[C@@H](Oc3c(-c4ccc(OCCOS(=O)(=O)[O-])c(OCCOS(=O)(=O)[O-])c4)oc4cc(OCCOS(=O)(=O)[O-])cc(O)c4c3=O)[C@H](OS(=O)(=O)[O-])[C@@H](OS(=O)(=O)[O-])[C@@H]2OS(=O)(=O)[O-])[C@H](OS(=O)(=O)[O-])[C@H](OS(=O)(=O)[O-])[C@H]1OS(=O)(=O)[O-].[Na+].[Na+].[Na+].[Na+].[Na+].[Na+].[Na+].[Na+].[Na+] | Non-toxic | 330 | – | 38.5 | – | Non-toxic | 10.9 | – | – | – | 840 | – | – | Non-toxic | 330 | – | – | Activity [17]: Dose-dependent effect; Activity [18]: Dose-dependent effect |
| Cc1cc(=O)oc2cc(O[C@@H]3O[C@H](COS(=O)(=O)[O-])[C@@H](OS(=O)(=O)[O-])[C@H](OS(=O)(=O)[O-])[C@H]3OS(=O)(=O)[O-])ccc12.[Na+].[Na+].[Na+].[Na+] | Non-toxic | – | inactive | 97 | inactive | Non-toxic | 64.5 | 1.18 mM | Dose-dependent effect | inactive | – | > 5 | Dose-dependent effect | Non-toxic | – | inactive | – | – |
| CC(=O)Oc1ccccc1C(=O)O | – | 230 | – | – | – | – | – | – | – | – | – | – | – | – | – | – | – | – |
| O=S(=O)([O-])OCc1ccccc1O[C@@H]1O[C@H](COS(=O)(=O)[O-])[C@@H](OS(=O)(=O)[O-])[C@H](OS(=O)(=O)[O-])[C@H]1OS(=O)(=O)[O-].[Na+].[Na+].[Na+].[Na+].[Na+] [SALICIN PERSULFATE] | Non-toxic | – | inactive | 93 | inactive | Non-toxic | 66 | 0.899 mM | Dose-dependent effect | inactive | – | > 5 | Dose-dependent effect | Non-toxic | – | inactive | – | – |
| O=C1O[C@H]([C@H](COS(=O)(=O)[O-])OS(=O)(=O)[O-])C(OS(=O)(=O)[O-])=C1OS(=O)(=O)[O-].[Na+].[Na+].[Na+].[Na+] [ASCORBIC ACID PERSULFATE] | – | 905 | inactive | 94 | inactive | – | 91.5 | 0.315 mM | Dose-dependent effect | inactive | 1100 | > 5 | Dose-dependent effect | – | 680 | inactive | – | Time [19]: 121 s; Time [11]: 205 s; Time [15]: 84 s; Time [20]: 106 s |
| O=C(O)c1cc(OS(=O)(=O)[O-])c(OS(=O)(=O)[O-])c(OS(=O)(=O)[O-])c1.[Na+].[Na+].[Na+] | Non-toxic | – | inactive | 101 | inactive | Non-toxic | 61.5 | 1.96 mM | Dose-dependent effect | inactive | – | – | – | Non-toxic | – | inactive | inactive | – |
| O=c1oc2c(OS(=O)(=O)O)c(OS(=O)(=O)O)cc3c(=O)oc4c(OS(=O)(=O)O)c(OS(=O)(=O)O)cc1c4c23 | – | – | – | – | – | – | – | – | – | – | – | – | – | – | – | inactive | inactive | – |
| O=C(/C=C/c1ccc(OS(=O)(=O)[O-])c(OS(=O)(=O)[O-])c1)O[C@@H]1C[C@](OS(=O)(=O)[O-])(C(=O)O)C[C@@H](OS(=O)(=O)[O-])[C@H]1OS(=O)(=O)[O-].[Na+].[Na+].[Na+].[Na+].[Na+] [CHLOROGENIC ACID PERSULFATE] | – | – | inactive | 95 | inactive | – | 82 | 3.66 mM | Dose-dependent effect | inactive | – | – | – | – | – | inactive | inactive | – |
| COc1ccc([C@@H]2CC(=O)c3c(O)cc(O[C@@H]4O[C@H](CO[C@@H]5O[C@@H](C)[C@H](OS(=O)(=O)[O-])[C@@H](OS(=O)(=O)[O-])[C@H]5OS(=O)(=O)[O-])[C@@H](OS(=O)(=O)[O-])[C@H](OS(=O)(=O)[O-])[C@H]4OS(=O)(=O)[O-])cc3O2)cc1O.[Na+].[Na+].[Na+].[Na+].[Na+].[Na+] [HEXASULFATED HESPERIDIN] | Non-toxic | 150 | – | 85 | – | Non-toxic | 47.5 | 4.13 ×10⁻⁴ M | – | – | 1200 | – | – | Non-toxic | 150 | – | – | – |
